Laboratory results: ChEMBL document CHEMBL2321824, “5-((1-Aroyl-1H-indol-3-yl)methylene)-2-thioxodihydropyrimidine-4,6(1H,5H)-diones as potential anticancer agents with anti-inflammatory properties” (2013)

Key:
Type in all cases: functional
CCRF-CEM = assay: Cytotoxicity against human CCRF-CEM cells; conditions: for CC50: read-out: LC50 (the source's name)
Summary of the method: (§1)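 Tested in the NCI 60 human tumor cell line panel (leukemia, NSCLC, colon, CNS, melanoma, ovarian, renal, prostate and breast lines) at five doses. A single-dose pre-screen at 10 μM selected which compounds went on. Effect was plotted against log10 drug concentration for each line. GI50 is the molar concentration giving 50% growth inhibition; LC50 is the concentration killing 50% of cells.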

HOP-62 = assay: Cytotoxicity against human HOP62 cells; conditions: for CC50: read-out: LC50 (the source's name); summary of the method: as §1
LOX IMVI = assay: Cytotoxicity against human LOXIMVI cells; conditions: for CC50: read-out: LC50 (the source's name); summary of the method: as §1
U-251 = assay: Cytotoxicity against human U251 cells; conditions: for CC50: read-out: LC50 (the source's name); summary of the method: as §1
KM12 = assay: Cytotoxicity against human KM12 cells; conditions: for CC50: read-out: LC50 (the source's name); summary of the method: as §1
OVCAR-3 = assay: Cytotoxicity against human OVCAR3 cells; conditions: for CC50: read-out: LC50 (the source's name); summary of the method: as §1
HCT-15 = assay: Cytotoxicity against human HCT15 cells; conditions: for CC50: read-out: LC50 (the source's name); summary of the method: as §1
NCI/ADR-RES = assay: Cytotoxicity against human NCI/ADR-RES cells; conditions: for CC50: read-out: LC50 (the source's name); summary of the method: as §1
HCT-116 = assay: Cytotoxicity against human HCT116 cells; conditions: for CC50: read-out: LC50 (the source's name); summary of the method: as §1
SR = assay: Cytotoxicity against human SR cells; summary of the method: as §1
SF-268 = assay: Cytotoxicity against human SF268 cells; summary of the method: as §1
SF-539 = assay: Cytotoxicity against human SF539 cells; conditions: for CC50: read-out: LC50 (the source's name); summary of the method: as §1
HL-60(TB) = assay: Cytotoxicity against human HL-60(TB) cells; summary of the method: as §1
MDA-MB-435 = assay: Cytotoxicity against human MDA-MB-435 cells; conditions: for CC50: read-out: LC50 (the source's name)
Summary of the method: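 Tested in the NCI 60 human tumor cell line panel (leukemia, NSCLC, colon, CNS, melanoma, ovarian, renal, prostate and breast lines) at five doses. A single-dose pre-screen at 10 μM selected which compounds went on. Effect was plotted against log10 drug concentration for each line.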

M14 = assay: Cytotoxicity against human M14 cells; summary of the method: as §1
K562 = assay: Cytotoxicity against human K562 cells; summary of the method: as §1
SK-MEL-5 = assay: Cytotoxicity against human SK-MEL-5 cells; summary of the method: as §1
DU-145 = assay: Cytotoxicity against human DU145 cells; conditions: for CC50: read-out: LC50 (the source's name); summary of the method: as §1
UACC-62 = assay: Cytotoxicity against human UACC62 cells; conditions: for CC50: read-out: LC50 (the source's name); summary of the method: as §1
UO-31 = assay: Cytotoxicity against human UO31 cells; conditions: for CC50: read-out: LC50 (the source's name); summary of the method: as §1
MOLT-4 = assay: Cytotoxicity against human MOLT4 cells; conditions: for CC50: read-out: LC50 (the source's name); summary of the method: as §1
HOP-92 = assay: Cytotoxicity against human HOP92 cells; conditions: for CC50: read-out: LC50 (the source's name); summary of the method: as §1

| Structure (SMILES) | GI50 (CCRF-CEM) [µM] | CC50 (CCRF-CEM) [µM] | GI50 (LOX IMVI) [µM] | CC50 (LOX IMVI) [µM] | GI50 (OVCAR-3) [µM] | CC50 (OVCAR-3) [µM] | GI50 (HCT-15) [µM] | CC50 (HCT-15) [µM] | GI50 (NCI/ADR-RES) [µM] | CC50 (NCI/ADR-RES) [µM] | GI50 (HCT-116) [µM] | CC50 (HCT-116) [µM] | GI50 (SR) [µM] | GI50 (SF-268) [µM] | GI50 (SF-539) [µM] | CC50 (SF-539) [µM] | GI50 (HL-60(TB)) [µM] | CC50 (MDA-MB-435) [µM] | GI50 (M14) [µM] | GI50 (K562) [µM] | further results |
| --- | --- | --- | --- | --- | --- | --- | --- | --- | --- | --- | --- | --- | --- | --- | --- | --- | --- | --- | --- | --- | --- |
| COc1ccc2c(c1)c(C=C1C(=O)NC(=S)NC1=O)cn2C(=O)c1ccccc1Br | 4 | > 100 | 2.92 | 47.9 | 2.77 | 33.1 | 3.83 | 89.9 | 3.23 | > 100 | 3.76 | > 100 | 2.55 | 3.86 | 3 | 57.8 | 3.24 | 8.43 | 3.52 | 3.8 | GI50 (HOP-62): 3.59 µM; CC50 (HOP-62): 64.3 µM; GI50 (U-251): 3.09 µM; CC50 (U-251): 42.1 µM; GI50 (KM12): 3.87 µM; CC50 (KM12): 51.9 µM; LC50 (SR): > 100 µM; LC50 (SF-268): 52.2 µM; LC50 (HL-60(TB)): > 100 µM; GI50 (MDA-MB-435): 1.77 µM; LC50 (M14): > 100 µM; LC50 (K562): > 100 µM; GI50 (SK-MEL-5): 3.47 µM; LC50 (SK-MEL-5): > 50 µM; GI50 (DU-145): 3.01 µM; CC50 (DU-145): 53.6 µM; GI50 (UACC-62): 3.38 µM; CC50 (UACC-62): 39.6 µM |
| O=C1NC(=S)NC(=O)C1=Cc1cn(C(=O)c2cccc3ccccc23)c2ccccc12 | 3.35 | > 100 | 3.59 | > 100 | 2.46 | > 100 | 3.6 | 58.6 | 2.59 | > 100 | 2.9 | > 100 | 2.74 | 3.68 | 3.58 | 55.6 | 3.36 | 46.2 | 3.22 | 3.71 | GI50 (UO-31): 3.93 µM; CC50 (UO-31): > 100 µM; GI50 (MOLT-4): 3.49 µM; CC50 (MOLT-4): 79 µM; LC50 (SR): 44.8 µM; LC50 (SF-268): 50.7 µM; LC50 (HL-60(TB)): > 100 µM; GI50 (MDA-MB-435): 1.91 µM; LC50 (M14): 9.23 µM; LC50 (K562): > 100 µM; GI50 (HOP-92): 1.3 µM; CC50 (HOP-92): 44.8 µM |
| COc1ccc2c(c1)c(C=C1C(=O)NC(=S)NC1=O)cn2C(=O)c1cccc2ccccc12 | 3.31 | > 100 | 3.8 | > 100 | 2.38 | 20.9 | 3.1 | > 100 | 3.14 | > 100 | 3.35 | > 100 | 3.32 | 2.3 | 3.23 | > 100 | 3.47 | 12 | 1.91 | 3.52 | GI50 (UO-31): 3.72 µM; CC50 (UO-31): > 100 µM; GI50 (MOLT-4): 3.95 µM; CC50 (MOLT-4): > 100 µM; LC50 (SR): > 100 µM; LC50 (SF-268): > 100 µM; LC50 (HL-60(TB)): > 100 µM; GI50 (MDA-MB-435): 2.01 µM; LC50 (M14): > 100 µM; LC50 (K562): > 100 µM; GI50 (HOP-92): 1.09 µM; CC50 (HOP-92): > 100 µM |
| COc1ccc(C(=O)n2cc(C=C3C(=O)NC(=S)NC3=O)c3cc(OC)ccc32)cc1 | 2.23 | > 50 | 1.86 | > 50 | 1.26 | > 50 | 1.8 | > 50 | 2.91 | – | 1.95 | – | 1.45 | 2.65 | 2.56 | > 50 | 3.91 | 3.86 | 2.03 | 2.55 | GI50 (HOP-62): 3.12 µM; CC50 (HOP-62): > 50 µM; GI50 (U-251): 1.93 µM; CC50 (U-251): > 50 µM; GI50 (KM12): 1.99 µM; CC50 (KM12): > 50 µM; GI50 (SK-MEL-5): 2.31 µM; GI50 (DU-145): 2.41 µM; CC50 (DU-145): > 50 µM; GI50 (UACC-62): 2.33 µM; CC50 (UACC-62): > 50 µM |
